Reference: ChEMBL document CHEMBL3352430, “4-Aminopyridyl-based CYP51 inhibitors as anti-Trypanosoma cruzi drug leads with improved pharmacokinetic profile and in vivo potency” (J Med Chem, 2014)

Test system: Intestine
Assay: Drug uptake in mouse intestine at 50 mg/kg, po in 20% Kolliphor measured at 8 hrs post dose
Assay type: ADME, organism-based
Set-up: dose 50 mg/kg, route oral
Conditions: in vivo; call rule not given here
Summary of the method: (§1)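 Female Swiss Webster mice, 8 weeks old, given a single 50 mg/kg oral gavage dose in 20% HPβCD or 20% Kolliphor. Tissues taken from three mice at 2 and 8 h post dose. Homogenized by probe sonication in PBS (1:4 w/v), protein precipitated with acetonitrile, and compound measured by LC-MS/MS in μM.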

Row | Compound | Drug uptake
1 | O=C(N[C@H](Cc1c[nH]c2ccccc12)C(=O)Nc1ccncc1)c1ccc(-c2ccc(F)c(Cl)c2)cc1F | Active

Test system: not listed separately
Assay: Clearance in mouse at 50 mg/kg, po in 20% HP-beta-CD
Assay type: ADME, organism-based
Set-up: dose 50 mg/kg, route oral
Conditions: in vivo
Summary of the method: (§2)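 Female Swiss Webster mice, 8 weeks old, given one oral gavage dose of 50 mg/kg as a 10 mg/mL preparation in the named vehicle (20% HPβCD suspension or 20% Kolliphor). Plasma sampled at about 0.25, 0.5, 1, 2, 4, 6, 8, 12 and 24 h, n = 3 per time point. Protein precipitated with 5 volumes acetonitrile, filtered, then LC-MS/MS. Values are averages of three mice.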

Row | Compound | CL/F [mL/min/kg]
2 | O=C(N[C@H](Cc1c[nH]c2ccccc12)C(=O)Nc1ccncc1)c1ccc(-c2ccc(F)c(Cl)c2)cc1F | 44.4

Test system: Trypanosoma cruzi
Assay: Antitrypanosomal activity against Trypanosoma cruzi amastigotes infected in mouse C2C12 cells after 72 hrs by DAPI staining method
Assay type: functional, organism-based
Conditions: C2C12, 72 h

Row | Compound | EC50 [nM]
3 | O=C(N[C@H](Cc1c[nH]c2ccccc12)C(=O)Nc1ccncc1)c1ccc(-c2ccc(F)c(Cl)c2)cc1F | 78

Test system: Trypanosoma cruzi
Assay: Antitrypanosomal activity against Trypanosoma cruzi Y luc infected in mouse assessed as inhibition of parasitemia at 25 mg/kg, po bid in 20% Kolliphor administered for 4 consecutive days starting on day 3 of infection measured on day 7 post infection relative to vehicle-treated control
Assay type: functional
Conditions: not given
Summary of the method: (§3)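 Female Swiss Webster mice, 8 weeks old, infected ip with 10^5 T. cruzi Y luc trypomastigotes. Only mice with detectable luminescence on day 3 were treated. Compound given by oral gavage bid for four days, as a suspension in 20% HPβCD or a solution in 20% Kolliphor, five mice per group. Vehicle group and benznidazole 50 mg/kg served as controls. On day 7, mice were injected ip with 150 mg/kg d-luciferin and imaged after 5 min under isoflurane. Percent inhibition calculated against untreated mice; two-tailed paired t test.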

Row | Compound | inhibition in vivo at 25 mg/kg [%]
4 | O=C(N[C@H](Cc1c[nH]c2ccccc12)C(=O)Nc1ccncc1)c1ccc(-c2ccc(F)c(Cl)c2)cc1F | 56.7

Test system: Liver
Assay: Half life in mouse liver microsomes
Assay type: ADME
Conditions: not given

Row | Compound | t1/2 [min]
5 | O=C(N[C@H](Cc1c[nH]c2ccccc12)C(=O)Nc1ccncc1)c1ccc(-c2ccc(F)c(Cl)c2)cc1F | 54

Test system: not listed separately
Assay: AUClast in mouse at 50 mg/kg, po in 20% Kolliphor
Assay type: ADME, organism-based
Set-up: time 0 - last, dose 50 mg/kg, route oral
Conditions: plasma
Summary of the method: as §2

Row | Compound | AUC(0-t) [µM·h]
6 | O=C(N[C@H](Cc1c[nH]c2ccccc12)C(=O)Nc1ccncc1)c1ccc(-c2ccc(F)c(Cl)c2)cc1F | 153

Test system: Trypanosoma cruzi
Assay: Antitrypanosomal activity against Trypanosoma cruzi Y luc infected in mouse assessed as inhibition of parasitemia at 50 mg/kg, po bid in 20% Kolliphor administered for 4 consecutive days starting on day 3 of infection measured on day 7 post infection relative to vehicle-treated control
Assay type: functional
Conditions: not given
Summary of the method: as §3

Row | Compound | inhibition in vivo at 50 mg/kg [%]
7 | O=C(N[C@H](Cc1c[nH]c2ccccc12)C(=O)Nc1ccncc1)c1ccc(-c2ccc(F)c(Cl)c2)cc1F | 85.2

Test system: Liver microsome
Assay: Half life in human liver microsomes
Assay type: ADME
Conditions: not given

Row | Compound | t1/2 [min]
8 | O=C(N[C@H](Cc1c[nH]c2ccccc12)C(=O)Nc1ccncc1)c1ccc(-c2ccc(F)c(Cl)c2)cc1F | 28

Test system: Liver
Assay: Drug uptake in mouse liver at 50 mg/kg, po in 20% Kolliphor measured at 8 hrs post dose
Assay type: ADME, organism-based
Set-up: dose 50 mg/kg, route oral
Conditions: in vivo
Summary of the method: as §1

Row | Compound | Drug uptake
9 | O=C(N[C@H](Cc1c[nH]c2ccccc12)C(=O)Nc1ccncc1)c1ccc(-c2ccc(F)c(Cl)c2)cc1F | Active

Test system: not listed separately
Assay: Tmax in mouse at 50 mg/kg, po in 20% Kolliphor
Assay type: ADME, organism-based
Set-up: dose 50 mg/kg, route oral
Conditions: in vivo
Summary of the method: as §2

Row | Compound | Tmax [min]
10 | O=C(N[C@H](Cc1c[nH]c2ccccc12)C(=O)Nc1ccncc1)c1ccc(-c2ccc(F)c(Cl)c2)cc1F | 45

Test system: Lung
Assay: Drug uptake in mouse lung at 50 mg/kg, po in 20% HP-beta-CD measured at 8 hrs post dose
Assay type: ADME, organism-based
Set-up: dose 50 mg/kg, route oral
Conditions: in vivo
Summary of the method: as §1

Row | Compound | Drug uptake
11 | O=C(N[C@H](Cc1c[nH]c2ccccc12)C(=O)Nc1ccncc1)c1ccc(-c2ccc(F)c(Cl)c2)cc1F | Active

Test system: Liver microsome
Assay: Half life in rat liver microsomes
Assay type: ADME
Conditions: not given

Row | Compound | t1/2 [min]
12 | O=C(N[C@H](Cc1c[nH]c2ccccc12)C(=O)Nc1ccncc1)c1ccc(-c2ccc(F)c(Cl)c2)cc1F | 25

Target: Cytochrome P450 3A4 (Homo sapiens, UniProt P08684)
Sequence (P08684 whole entry): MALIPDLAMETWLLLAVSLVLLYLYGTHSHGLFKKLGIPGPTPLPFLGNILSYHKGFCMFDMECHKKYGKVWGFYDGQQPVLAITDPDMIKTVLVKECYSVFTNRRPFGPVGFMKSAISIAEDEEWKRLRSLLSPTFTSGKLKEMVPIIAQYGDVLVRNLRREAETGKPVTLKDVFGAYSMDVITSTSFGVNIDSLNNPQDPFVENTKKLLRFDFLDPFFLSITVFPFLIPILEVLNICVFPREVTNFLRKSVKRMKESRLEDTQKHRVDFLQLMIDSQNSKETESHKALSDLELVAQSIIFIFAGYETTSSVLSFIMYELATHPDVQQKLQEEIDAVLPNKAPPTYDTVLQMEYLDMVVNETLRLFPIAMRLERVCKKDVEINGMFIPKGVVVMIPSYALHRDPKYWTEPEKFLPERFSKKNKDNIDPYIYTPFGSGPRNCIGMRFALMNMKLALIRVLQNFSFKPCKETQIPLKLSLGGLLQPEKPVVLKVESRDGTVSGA
Assay: Inhibition of CYP3A4 in human liver microsomes at 1 uM
Assay type: ADME
Conditions: not given

Row | Compound | inhibition (INH) [%]
13 | O=C(N[C@H](Cc1c[nH]c2ccccc12)C(=O)Nc1ccncc1)c1ccc(-c2ccc(F)c(Cl)c2)cc1F | 29

Test system: not listed separately
Assay: Drug uptake in mouse fat at 50 mg/kg, po in 20% HP-beta-CD measured at 8 hrs post dose
Assay type: ADME, organism-based, Adipose tissue
Set-up: dose 50 mg/kg, route oral
Conditions: in vivo
Summary of the method: as §1

Row | Compound | Drug uptake
14 | O=C(N[C@H](Cc1c[nH]c2ccccc12)C(=O)Nc1ccncc1)c1ccc(-c2ccc(F)c(Cl)c2)cc1F | Active

Test system: not listed separately
Assay: Drug uptake in mouse fat at 50 mg/kg, po in 20% Kolliphor measured at 8 hrs post dose
Assay type: ADME, organism-based, Adipose tissue
Set-up: dose 50 mg/kg, route oral
Conditions: in vivo
Summary of the method: as §1

Row | Compound | Drug uptake
15 | O=C(N[C@H](Cc1c[nH]c2ccccc12)C(=O)Nc1ccncc1)c1ccc(-c2ccc(F)c(Cl)c2)cc1F | Active

Target: Sterol 14-alpha demethylase (Trypanosoma cruzi (strain CL Brener), UniProt Q7Z1V1)
Sequence (Q7Z1V1 whole entry): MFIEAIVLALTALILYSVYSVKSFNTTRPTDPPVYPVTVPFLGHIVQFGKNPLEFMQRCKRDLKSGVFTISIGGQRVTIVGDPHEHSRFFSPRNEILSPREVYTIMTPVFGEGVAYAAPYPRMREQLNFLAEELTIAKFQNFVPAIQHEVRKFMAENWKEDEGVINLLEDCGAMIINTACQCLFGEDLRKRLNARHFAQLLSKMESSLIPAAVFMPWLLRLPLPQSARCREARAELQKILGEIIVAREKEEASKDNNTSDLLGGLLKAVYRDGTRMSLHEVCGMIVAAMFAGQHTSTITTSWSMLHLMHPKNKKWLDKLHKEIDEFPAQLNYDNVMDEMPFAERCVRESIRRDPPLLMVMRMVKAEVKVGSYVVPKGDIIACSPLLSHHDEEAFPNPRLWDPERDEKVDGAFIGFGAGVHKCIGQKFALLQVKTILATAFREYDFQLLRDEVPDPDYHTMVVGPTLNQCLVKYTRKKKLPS
Assay: Binding affinity to Trypanosoma cruzi CYP51 by UV-vis titration method
Conditions: read-out: Kd(app)

Row | Compound | Kd [nM]
16 | O=C(N[C@H](Cc1c[nH]c2ccccc12)C(=O)Nc1ccncc1)c1ccc(-c2ccc(F)c(Cl)c2)cc1F | 16

Test system: not listed separately
Assay: Drug uptake in mouse skeletal muscle at 50 mg/kg, po in 20% HP-beta-CD measured at 8 hrs post dose
Assay type: ADME, organism-based, Muscle tissue
Set-up: dose 50 mg/kg, route oral
Conditions: in vivo
Summary of the method: as §1

Row | Compound | Drug uptake
17 | O=C(N[C@H](Cc1c[nH]c2ccccc12)C(=O)Nc1ccncc1)c1ccc(-c2ccc(F)c(Cl)c2)cc1F | Active
